From ChEMBL document CHEMBL1795282, “Synthesis, biological evaluation, and docking studies of gigantol analogs as calmodulin inhibitors” (Eur J Med Chem, 2011)
pIC50: −log10 of the molar value. Active and inactive are the calls of the source. The calls are words filed in the database; no cut-off is given here.

Tests used:
Homo sapiens = organism: Homo sapiens; test: Binding affinity to human Calmodulin M124C mutant assessed as extrinsic fluorescence quenching in phosphate buffer at pH 5.1 by mBBr fluorescence assay
Outline: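 Ca²⁺–hCaM M124C–mBBr biosensor at 5 μM in 100 mM phosphate buffer, pH 5.1, with 10 mM CaCl₂, stirred at 37 °C and titrated with ligand. Excitation was at 381 nm, with emission scanned from 400 to 550 nm. Fractional saturation was taken as y = (F − F₀)/(F∞ − F₀) at 470 nm versus ligand concentration. Apparent constant Km, Emax and Hill coefficient came from a Hill-equation fit.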

Calmodulin-1 = Calmodulin-1 (Homo sapiens, UniProt P0DP23); test: Inhibition of Calmodulin-dependent PDE1 activity assessed as inorganic phosphate release after 30 min

Row | Structure (SMILES) | Km (Homo sapiens) | pIC50 (Calmodulin-1) | Activity (Homo sapiens) | inhibition (Calmodulin-1)
1 | COc1cc(O)cc(C(=O)/C=C/c2ccc(O)c(OC)c2)c1 | 5.31 µM | 4.24 | – | –
2 | c1ccc(COc2ccccc2)cc1 | – | – | inactive | inactive
3 | COc1cc(O)cc(C(=O)/C=C/c2ccc(OC)c(O)c2)c1 | 3.89 µM | 4.42 | – | –
4 | COc1cc(Cc2cccc(OC)c2O)cc(OC)c1 | 33.8 µM | 4.25 | – | –
5 | c1ccc(CCc2ccccc2)cc1 | – | – | inactive | inactive
6 | COc1cc(O)cc(CCc2ccc(O)c(OC)c2)c1 [GIGANTOL] | 60.8 µM | 3.94 | – | –
7 | Oc1cccc(CCc2ccc3c(c2)OCO3)c1 | 63.8 µM | 4.12 | – | –
8 | COc1ccc(CCCc2ccc(O)cc2)cc1 | 8.7 µM | 4.20 | – | –
9 | COc1cc(Cc2ccc(O)c(OC)c2)cc(OC)c1 | 33.1 µM | 4.26 | – | –
10 | CCOc1ccc(CCc2cc(O)cc(OC)c2)cc1OC | 25.3 µM | 4.26 | – | –
11 | CCOc1ccc(CCc2cccc(O)c2)cc1OC | 58.1 µM | 4.34 | – | –
12 | COc1ccc(CCc2cc(OC)cc(OC)c2)cc1 | 21.8 µM | 3.83 | – | –

Next, values leading:

Row | Km (Homo sapiens) | pIC50 (Calmodulin-1) | Activity (Homo sapiens) | inhibition (Calmodulin-1) | Structure (SMILES)
13 | 10.3 µM | 4.65 | – | – | COc1ccc(/C=C/C(=O)c2ccc(O)cc2)cc1
14 | 80 µM | 5.03 | – | – | COc1ccc(CCc2cc(O)cc(OC)c2)cc1
15 | 54.3 µM | 4.49 | – | – | COc1cc(O)cc(CCCc2ccc(O)c(OC)c2)c1
16 | 9.88 µM | 4.73 | – | – | CCOc1ccc(CCc2cc(OC)cc(OC)c2)cc1OC
17 | 10 µM | 4.44 | – | – | COc1cc(CCc2ccc(N(C)C)cc2)cc(OC)c1
18 | 14.2 µM | 4.64 | – | – | Oc1cccc(CCCc2ccc3c(c2)OCO3)c1
19 | 45.5 µM | 4.50 | – | – | COc1cc(O)cc(CCc2ccc3c(c2)OCO3)c1
20 | – | 4.82 | inactive | – | c1ccc(Cc2ccccc2)cc1 [DIPHENYLMETHANE]
21 | 12 µM | 4.52 | – | – | COc1cc(O)cc(CCc2ccc(N(C)C)cc2)c1
